The source made the active and inactive calls. The calls are words filed in the database; no cut-off is given here.
Legend:
[1] = molecular target: Poly [ADP-ribose] polymerase 2 (Homo sapiens, UniProt Q9UGN5); assay: Inhibition of PARP-2 (unknown origin) pre-incubated for 30 mins before addition of activated DNA and NAD by chemiluminescent assay
[2] = system: SK-BR-3; assay: Antiproliferation activity against human SK-BR-3 cells incubated for 7 days by CellTiter-Glo luminescent cell viability assay; assay type: functional, cell-based; conditions: SK-BR-3, 168 h
Procedure, shortened: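 Seeding density is set per line for log growth over 7 days. Cells attach 16 h, then are treated in duplicate with a 10-point dilution series for 7 days. CellTiter-Glo luminescence (ATP) is read, and viability is expressed relative to mock-treated control. EC50 is the mean of three independent experiments run in triplicate.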

[3] = system: NCI-H209; assay: Potentiation of TMZ-induced antitumor activity against human NCI-H209 cells xenografted in BALB/c nude mouse assessed as PR rate at […], po BID for 28 days and co-treated with 50 mg/kg, po QD TMZ for 5 consecutive days at start of study and again 14 days later; assay type: functional; conditions: time 28 day
[4] = Toxicity in BALB/c nude mouse xenografted with human MDA-MB-436 cells assessed as effect on animal mortality at 1.6 to […], po BID for 28 days followed by treatment was interruption and monitored for additional 2 months; assay type: organism-based; conditions: in vivo, dose 1.6-3.1 mg/kg, time 28 day
[5] = Unbound fraction in rat plasma; assay type: ADME, cell-free
[6] = molecular target: Organic anion transporter 3 (Homo sapiens, UniProt Q8TCC7); assay: Inhibition of OAT3 (unknown origin)
Chain of Organic anion transporter 3 (Q8TCC7 whole entry): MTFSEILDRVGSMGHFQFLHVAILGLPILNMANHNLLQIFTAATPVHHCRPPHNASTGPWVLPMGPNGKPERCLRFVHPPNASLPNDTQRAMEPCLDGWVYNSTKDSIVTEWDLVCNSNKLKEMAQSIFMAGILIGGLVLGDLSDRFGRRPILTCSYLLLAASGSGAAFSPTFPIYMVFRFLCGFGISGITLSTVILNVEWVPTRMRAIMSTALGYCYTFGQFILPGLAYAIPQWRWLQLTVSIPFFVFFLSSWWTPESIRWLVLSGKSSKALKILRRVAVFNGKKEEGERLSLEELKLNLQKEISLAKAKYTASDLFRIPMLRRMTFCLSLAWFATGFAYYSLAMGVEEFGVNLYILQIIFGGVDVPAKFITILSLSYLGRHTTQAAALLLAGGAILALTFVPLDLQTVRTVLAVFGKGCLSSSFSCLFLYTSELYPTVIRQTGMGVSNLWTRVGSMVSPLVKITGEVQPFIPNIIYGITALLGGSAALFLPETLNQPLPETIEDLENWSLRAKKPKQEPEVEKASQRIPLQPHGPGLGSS

[7] = molecular target: hERG (KCNH2) (Homo sapiens, UniProt Q12809); assay: Inhibition of human ERG activity at 20 uM by functional cellular assay
Chain of hERG (KCNH2) (Q12809 whole entry): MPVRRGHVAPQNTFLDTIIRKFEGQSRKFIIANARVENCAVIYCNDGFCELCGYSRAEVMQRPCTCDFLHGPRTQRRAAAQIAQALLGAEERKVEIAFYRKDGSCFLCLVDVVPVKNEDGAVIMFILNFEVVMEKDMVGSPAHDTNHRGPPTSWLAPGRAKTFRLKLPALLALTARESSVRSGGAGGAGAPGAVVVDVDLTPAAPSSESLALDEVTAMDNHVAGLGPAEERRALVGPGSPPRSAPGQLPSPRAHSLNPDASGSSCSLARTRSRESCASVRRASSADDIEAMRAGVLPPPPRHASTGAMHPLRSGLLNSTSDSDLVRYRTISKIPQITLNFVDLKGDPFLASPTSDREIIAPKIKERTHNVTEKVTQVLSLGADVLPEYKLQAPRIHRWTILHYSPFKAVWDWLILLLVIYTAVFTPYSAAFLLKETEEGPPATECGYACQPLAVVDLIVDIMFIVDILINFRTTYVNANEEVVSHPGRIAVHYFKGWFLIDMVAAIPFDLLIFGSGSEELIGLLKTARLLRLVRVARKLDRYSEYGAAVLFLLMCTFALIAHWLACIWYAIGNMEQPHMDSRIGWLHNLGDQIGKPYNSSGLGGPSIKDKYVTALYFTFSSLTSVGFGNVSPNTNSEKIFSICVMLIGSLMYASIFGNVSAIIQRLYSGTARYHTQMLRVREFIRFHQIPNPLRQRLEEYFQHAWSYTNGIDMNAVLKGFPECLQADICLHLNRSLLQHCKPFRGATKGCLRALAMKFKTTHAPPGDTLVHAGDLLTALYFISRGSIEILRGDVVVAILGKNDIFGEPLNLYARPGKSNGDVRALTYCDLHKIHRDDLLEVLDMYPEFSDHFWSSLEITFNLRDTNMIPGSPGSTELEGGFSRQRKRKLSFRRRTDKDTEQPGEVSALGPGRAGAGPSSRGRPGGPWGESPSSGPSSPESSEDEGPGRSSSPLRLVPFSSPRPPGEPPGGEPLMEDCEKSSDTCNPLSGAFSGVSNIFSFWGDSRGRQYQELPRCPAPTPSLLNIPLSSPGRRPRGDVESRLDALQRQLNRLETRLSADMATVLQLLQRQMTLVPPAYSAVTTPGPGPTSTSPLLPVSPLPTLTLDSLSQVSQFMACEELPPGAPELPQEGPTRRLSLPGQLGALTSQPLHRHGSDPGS

[8] = molecular target: Broad substrate specificity ATP-binding cassette transporter ABCG2 (Homo sapiens, UniProt Q9UNQ0); assay: Inhibition of BCRP (unknown origin) up to 30 uM
Chain of Broad substrate specificity ATP-binding cassette transporter ABCG2 (Q9UNQ0 whole entry): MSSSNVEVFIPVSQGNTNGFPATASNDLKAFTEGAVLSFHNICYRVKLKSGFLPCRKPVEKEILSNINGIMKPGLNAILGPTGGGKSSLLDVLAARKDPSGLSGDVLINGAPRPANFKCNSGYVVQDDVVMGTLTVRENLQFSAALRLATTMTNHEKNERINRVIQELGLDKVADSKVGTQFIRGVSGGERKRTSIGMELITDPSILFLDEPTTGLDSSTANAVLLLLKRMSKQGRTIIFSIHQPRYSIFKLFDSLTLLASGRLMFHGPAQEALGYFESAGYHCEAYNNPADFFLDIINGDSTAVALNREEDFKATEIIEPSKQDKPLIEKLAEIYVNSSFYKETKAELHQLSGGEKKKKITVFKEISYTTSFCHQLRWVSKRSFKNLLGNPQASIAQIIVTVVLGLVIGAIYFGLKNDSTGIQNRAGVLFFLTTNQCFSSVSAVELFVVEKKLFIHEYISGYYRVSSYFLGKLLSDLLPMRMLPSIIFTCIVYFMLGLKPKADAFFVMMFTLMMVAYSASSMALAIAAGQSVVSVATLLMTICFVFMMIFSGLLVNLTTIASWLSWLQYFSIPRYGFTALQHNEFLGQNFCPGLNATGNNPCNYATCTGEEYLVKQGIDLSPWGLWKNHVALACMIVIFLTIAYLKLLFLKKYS

[9] = Clearance in Beagle dog at 1 mg/kg, iv by LC-MS/MS analysis; assay type: ADME, organism-based, Canis lupus familiaris; conditions: in vivo
Procedure, shortened: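 Three Beagle dogs; iv dose 1 mg/kg in 25% DMA in water; oral dose 2 mg/kg in 0.5% CMC-Na. Plasma drug concentrations are measured by LC–MS/MS. Values are the mean of three dogs.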

[10] = system: NCI-H209; assay: Potentiation of TMZ-induced antitumor activity against human NCI-H209 cells xenografted in BALB/c nude mouse assessed as tumor relapse rate at […], po BID for 28 days and co-treated with 50 mg/kg, po QD TMZ for 5 consecutive days at start of study and again 14 days later and measured after 68 days; assay type: functional, organism-based; conditions: time 28.0 day
[11] = Unbound fraction in human plasma; assay type: ADME, cell-free
[12] = Cmax in ICR mouse at 10 mg/kg, po by LC-MS/MS analysis; assay type: ADME, organism-based; set-up: route oral, dose 10 mg/kg; conditions: in vivo
Procedure, shortened: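 Male/female unspecified ICR mice, n=3 per route. Intravenous 1 mg/kg in 5% DMA in water; oral 10 mg/kg in 0.5% MC. Plasma is processed by protein precipitation and analysed by LC–MS/MS using an acetonitrile/0.1% formic acid gradient. Values are means of the three animals.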

[13] = Oral bioavailability in Beagle dog at 2 mg/kg by LC-MS/MS analysis; assay type: ADME, organism-based, Canis lupus familiaris; conditions: in vivo
Procedure, shortened: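 Beagle dogs, three per group. iv 1 mg/kg in 25% DMA in water; oral 2 mg/kg. Values are means of three dogs.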

[14] = AUC (0 to infinity) in Sprague-Dawley rat at 2 mg/kg, iv by LC-MS/MS analysis; assay type: ADME, organism-based; set-up: time infinity, route intravenous, dose 2 mg/kg; conditions: in vivo
Procedure, shortened: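 Sprague-Dawley rats (n=3) get 2 mg/kg iv formulated in 38% DMA in water. Plasma is protein-precipitated and quantified by LC–MS/MS (C18, acetonitrile/0.1% formic acid gradient). Parameters are means of the three rats.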

Chain of Poly [ADP-ribose] polymerase 2 (Q9UGN5 whole entry): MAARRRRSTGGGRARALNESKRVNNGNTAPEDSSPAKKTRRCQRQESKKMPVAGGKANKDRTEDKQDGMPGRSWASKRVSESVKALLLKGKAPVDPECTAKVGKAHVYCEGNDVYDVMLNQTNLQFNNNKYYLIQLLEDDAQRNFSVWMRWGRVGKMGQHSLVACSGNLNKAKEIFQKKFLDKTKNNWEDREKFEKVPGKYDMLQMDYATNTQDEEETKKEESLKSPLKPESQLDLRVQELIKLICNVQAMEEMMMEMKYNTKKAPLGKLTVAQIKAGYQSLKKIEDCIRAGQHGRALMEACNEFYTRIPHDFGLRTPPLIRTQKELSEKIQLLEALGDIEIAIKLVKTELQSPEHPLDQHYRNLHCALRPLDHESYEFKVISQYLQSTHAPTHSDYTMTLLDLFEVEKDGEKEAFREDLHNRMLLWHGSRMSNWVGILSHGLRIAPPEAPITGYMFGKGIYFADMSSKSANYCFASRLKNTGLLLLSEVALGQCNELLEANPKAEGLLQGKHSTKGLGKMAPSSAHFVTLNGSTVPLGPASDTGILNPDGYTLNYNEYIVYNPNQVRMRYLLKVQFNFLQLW

C[C@]12CCCN1CC1=NNC(=O)c3cc(F)cc4[nH]c2c1c34 [PAMIPARIB]
IC50 [1]: 0.0009 µM | EC50 [2]: > 10 µM | Activity [3]: 50% | Activity [4]: Non-Toxic | fraction unbound [5]: 0.151 | IC50 [6]: 23.9 µM | inhibition at 20 µM [7]: 51% | inhibition (INH) [8]: Not Active | CL [9]: 15.2 mL/min/kg | Activity [10]: Active | fraction unbound [11]: 0.043 | Cmax [12]: 2710 ng/mL | bioavailability [13]: 72.6% | AUC(0-inf) [14]: 1480 ng·h/mL

Source: ChEMBL document CHEMBL4673340 (J Med Chem, 2020)
